For one assay, the system named is P388. As to the kind of experiment: Cytotoxicity against mouse P388 cells. The assay is classed as functional. As to conditions: read-out: ED50 (the source's name).
The next assay concerns A549. Briefly: Cytotoxicity against human A549 cells. In kind it is functional, cell-based. The gist of the method:
(§1)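 Human A549 (lung adenocarcinoma) and HT-29 (colon adenocarcinoma) cells were obtained from ATCC. In vitro cytotoxicity was measured on the cultured cells.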

A further assay has as its system HT-29. Briefly: Cytotoxicity against human HT29 cells. In kind it is functional, cell-based. The gist of the method:
as §1

Values after ≈ are worked out from the molar mass of the structure shown.

For `COC(=O)[C@@H]1[C@@H](/C(=C\CC(O)C(C)(C)O)COC(C)=O)CC[C@]2(C)[C@@H]3CC[C@]12CO3` (stereo partly drawn) [UMBELLACIN D], the EC50 in the assay on P388 was 4.2 µg/mL (≈ 9.89 µM). Further, the Activity entry with A549 and in the assay with HT-29 was “Not toxic” throughout.

With `C=C1CC/C=C(\C)CC[C@H](/C(=C\CC(O)C(C)(C)O)COC(C)=O)[C@H]1C(=O)OC` (stereo partly drawn) [UMBELLACIN F], the EC50 in the assay on P388 stood at 3.7 µg/mL (≈ 9.06 µM). In addition, the Activity result with A549 and with HT-29 was “Not toxic” in each case.

With `COC(=O)[C@H]1C2=CC[C@@H](O)[C@@](C)(CC[C@@H]1/C(=C\CC(O)C(C)(C)O)COC(C)=O)C2` (stereo partly drawn) [UMBELLACIN E], the EC50 in the assay on P388 was 3.8 µg/mL (≈ 8.95 µM). Further, the Activity result with A549 and in the assay with HT-29 was “Not toxic” each time.

For the compound `C=C1CC[C@@H]2O[C@@]2(C)CC[C@H](/C(=C\CC(O)C(C)(C)O)COC(C)=O)[C@H]1C(=O)OC` (stereo partly drawn) [UMBELLACIN H], the EC50 in the assay with P388 worked out at 3.4 µg/mL (≈ 8.01 µM). Besides, the Activity entry with A549 and in the assay with HT-29 was “Not toxic” in each case.

Regarding `C=C(C)C(O)C/C=C(/COC(C)=O)[C@H]1CC[C@@]2(C)C[C@](O)(CC[C@H]2O)[C@@H]1C(=O)OC` (stereo partly drawn) [UMBELLACIN B], the EC50 in the assay on P388 turned out to be 1.6 µg/mL (≈ 3.77 µM). Moreover, the Activity result in the assay with A549 and in the assay with HT-29 was “Not toxic” each time.

Regarding `C=C1C[C@@H](O)/C=C(\C)CC[C@@H]2/C(=C\C=C\C(C)(C)O)[C@@H](OC)O[C@H](OC)[C@@H]12`, the Activity result in the assay on A549 and with HT-29 was “Not toxic” each time.

For the compound `COC(=O)[C@@H]1[C@@H](/C(=C\CC(O)C(C)(C)O)COC(C)=O)CC[C@@]2(C)C[C@]1(O)CC[C@H]2O` (stereo partly drawn) [UMBELLACIN I], the EC50 in the assay with P388 was found to be 3.6 µg/mL (≈ 8.13 µM). The Activity entry in the assay on A549 and in the assay on HT-29 was “Not toxic” throughout.

For `CC(C)(O)/C=C/C=C(/C=O)[C@H]1CC[C@@]2(C)C[C@](O)(CC[C@H]2O)[C@@H]1C=O`, the Activity result in the assay on A549 and in the assay on HT-29 was “Not toxic” in each case.

Take `C=C1CC[C@@H]2O[C@@]2(C)CC[C@H]2[C@H]1C(=O)O[C@@]2(/C=C/C1OC1(C)C)CO` (stereo partly drawn): the Activity result in the assay with A549 and with HT-29 was “Not toxic” throughout.

Regarding `CC(C)(O)/C=C/C=C1/COC(=O)[C@H]2C3=CC[C@@H](O)[C@@](C)(CC[C@H]12)C3`, the Activity result with A549 and with HT-29 was “Not toxic” each time.

`C=C1CC[C@@H]2O[C@@]2(C)CC[C@H]2[C@H]1C(=O)O[C@@]2(/C=C/C1OC1(C)C)COC(C)=O` (stereo partly drawn): the Activity entry with A549 and with HT-29 was “Not toxic” throughout.

Source of the values: ChEMBL document CHEMBL1157283, “Cytotoxic xenia diterpenoids from the soft coral Xenia umbellata” (2006).
